# Data published in ChEMBL document CHEMBL1255300, “Pharmacodynamics of the antibacterial effect and emergence of resistance to tomopenem, formerly RO4908463/CS-023, in an in vitro pharmacokinetic model of Staphylococcus aureus infection” (Antimicrob Agents Chemother, 2008).
# Calls of active or inactive are those of the source. No cut-off for these calls is given here.
# Key:
# Staphylococcus aureus [1] = assay: Antibacterial activity against methicillin-resistant Staphylococcus aureus 33815 infected in in vitro pharmacokinetic model assessed as reduction in viable count at 1500 mg, iv every 8 hrs measured after 12 hrs using 10^6 CFU/ml inoculum; assay type: functional
# In short: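 Log change in viable count from time zero to 12 h, β-lactamase-neutralised spiral plating, detection limit 10^2 CFU/ml, at least triplicate.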
# Staphylococcus aureus [2] = assay: AUBKC (0 to 48 hrs) in methicillin-resistant Staphylococcus aureus 33922 infected in in vitro pharmacokinetic model at 750 mg, iv every 8 hrs using 10^8 CFU/ml inoculum; assay type: functional
# In short: (§1)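 Single-compartment dilutional in vitro PK model at 37°C in 10% Mueller-Hinton broth, stirred, flow 132 ml/h. […] Inoculum 10^6 CFU/ml added 45 min before dosing, or 10^8 CFU/ml run overnight. Viable counts with β-lactamase neutralisation. AUBKC by log-linear trapezoidal rule, at least triplicate.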
# Staphylococcus aureus [3] = assay: Antibacterial activity against methicillin-resistant Staphylococcus aureus 33921 infected in in vitro pharmacokinetic model assessed as reduction in viable count at 1500 mg, iv every 8 hrs measured after 12 hrs using 10^6 CFU/ml inoculum; assay type: functional
# In short: (§2)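 Single-compartment dilutional in vitro PK model, 10% Mueller-Hinton broth, 37°C, stirred, dilution 132 ml/h. […] Inoculum 10^6 CFU/ml (added 45 min pre-dose) or 10^8 CFU/ml (run overnight). Viable counts by spiral plating, beta-lactamase neutralization, detection limit 10^2 CFU/ml. At least triplicate.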
# Staphylococcus aureus [4] = assay: T>MIC for 4-log drop in count in methicillin-resistant Staphylococcus aureus 33922 in in vitro pharmacokinetic model after 24 hrs using 10^8 CFU/ml inoculum; assay type: functional
# Staphylococcus aureus [5] = assay: Antibacterial activity against methicillin-sensitive Staphylococcus aureus 5956 by broth dilution method; assay type: functional
# Staphylococcus aureus [6] = assay: Antibacterial activity against methicillin-sensitive Staphylococcus aureus 5956 infected in in vitro pharmacokinetic model assessed as time required to 99.9% killing at 750 mg, iv every 8 hrs using 10^6 CFU/ml inoculum; assay type: functional
# Staphylococcus aureus [7] = assay: Antibacterial activity against methicillin-resistant Staphylococcus aureus 33922 infected in in vitro pharmacokinetic model assessed as reduction in viable count at 1500 mg, iv every 8 hrs measured after 12 hrs using 10^8 CFU/ml inoculum; assay type: functional
# Staphylococcus aureus [8] = assay: AUBKC (0 to 24 hrs) in methicillin-sensitive Staphylococcus aureus 5956 infected in in vitro pharmacokinetic model at 750 mg, iv every 8 hrs using 10^6 CFU/ml inoculum; assay type: functional
# Staphylococcus aureus [9] = assay: Antibacterial activity against methicillin-resistant Staphylococcus aureus 33820 in in vitro pharmacokinetic model assessed as viable count at 2 times of MIC; assay type: functional
# In short: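 Population analysis before drug exposure (time 0). Model samples were plated on nutrient agar without drug and with tomopenem at 2×, 4× and 6× MIC (10% MHB MIC), and growth was recorded as log CFU/ml. Detection limit 2 log10.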
# Staphylococcus aureus [10] = assay: T>MIC for 2-log drop in count in methicillin-resistant Staphylococcus aureus 33827 in in vitro pharmacokinetic model after 24 hrs using 10^8 CFU/ml inoculum; assay type: functional
# Staphylococcus aureus [11] = assay: Antibacterial activity against methicillin-resistant Staphylococcus aureus 33827 infected in in vitro pharmacokinetic model assessed as reduction in viable count at 1500 mg, iv every 8 hrs measured after 24 hrs using 10^6 CFU/ml inoculum; assay type: functional; in short: as §2
# Staphylococcus aureus [12] = assay: AUBKC (0 to 48 hrs) in methicillin-resistant Staphylococcus aureus 33820 infected in in vitro pharmacokinetic model at 1500 mg, iv every 8 hrs using 10^6 CFU/ml inoculum; assay type: functional; in short: as §1
# Staphylococcus aureus [13] = assay: Antibacterial activity against methicillin-resistant Staphylococcus aureus 33827 infected in in vitro pharmacokinetic model assessed as time required to 99.9% killing at 1500 mg, iv every 8 hrs using 10^6 CFU/ml inoculum; assay type: functional; in short: as §2
# Staphylococcus aureus [14] = assay: AUBKC (0 to 48 hrs) in methicillin-resistant Staphylococcus aureus 33827 infected in in vitro pharmacokinetic model at 750 mg, iv every 8 hrs using 10^6 CFU/ml inoculum; assay type: functional; in short: as §1
# Staphylococcus aureus [15] = assay: Antibacterial activity against methicillin-resistant Staphylococcus aureus 33815 infected in in vitro pharmacokinetic model assessed as time required to 99% killing at 1500 mg, iv every 8 hrs using 10^6 CFU/ml inoculum; assay type: functional
# Staphylococcus aureus [16] = assay: AUBKC (0 to 24 hrs) in methicillin-resistant Staphylococcus aureus 33829 infected in in vitro pharmacokinetic model at 750 mg, iv every 8 hrs using 10^6 CFU/ml inoculum; assay type: functional; in short: as §1
# Serum = assay: Drug level in human serum at 1400 mg; assay type: ADME, cell-free
# Staphylococcus aureus [17] = assay: AUBKC (0 to 48 hrs) in methicillin-resistant Staphylococcus aureus 33829 infected in in vitro pharmacokinetic model at 750 mg, iv every 8 hrs using 10^6 CFU/ml inoculum; assay type: functional; in short: as §1
# Staphylococcus aureus [18] = assay: Antibacterial activity against methicillin-resistant Staphylococcus aureus 33921 assessed as viable count at 4 times of MIC after 48 hrs using 10^6 CFU/ml inoculum; assay type: functional, organism-based
# Staphylococcus aureus [19] = assay: Antibacterial activity against methicillin-resistant Staphylococcus aureus 33922 infected in in vitro pharmacokinetic model assessed as time required to 99.9% killing at 1500 mg, iv every 8 hrs using 10^8 CFU/ml inoculum; assay type: functional
# Staphylococcus aureus [20] = assay: T>MIC in methicillin-resistant Staphylococcus aureus 33815 infected in vitro pharmacokinetic model at 750 mg, iv every 8 hrs; assay type: functional
# Staphylococcus aureus [21] = assay: Antibacterial activity against methicillin-resistant Staphylococcus aureus 33921 by broth dilution method; assay type: functional
# In short: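 MIC by CLSI broth dilution, or by broth dilution in 10% Mueller-Hinton broth at nondoubling dilutions.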
smiles,measurement,setting,value
C[C@@H](O)[C@H]1C(=O)N2C(C(=O)O)=C(S[C@H]3C[C@@H](C(=O)N4CC[C@H](NC(=O)CNC(=N)N)C4)N(C)C3)[C@H](C)[C@H]12 [TOMOPENEM],log10CFU/ml,Staphylococcus aureus [1],4.2
same,AUBC,Staphylococcus aureus [2],81.5 log10CFU/ml.hr
same,log10CFU/ml,Staphylococcus aureus [3],3
same,fT>MIC,Staphylococcus aureus [4],15%
same,MIC,Staphylococcus aureus [5],0.06 µg/mL
same,Time,Staphylococcus aureus [6],6 h
same,log10CFU/ml,Staphylococcus aureus [7],1.5
same,AUBC,Staphylococcus aureus [8],27.6 log10CFU/ml.hr
same,log10CFU/ml,Staphylococcus aureus [9],2.3
same,fT>MIC,Staphylococcus aureus [10],39.6%
same,log10CFU/ml,Staphylococcus aureus [11],4
same,AUBC,Staphylococcus aureus [12],23.4 log10CFU/ml.hr
same,Time,Staphylococcus aureus [13],12 h
same,AUBC,Staphylococcus aureus [14],44.9 log10CFU/ml.hr
same,Time,Staphylococcus aureus [15],3 h
same,AUBC,Staphylococcus aureus [16],25 log10CFU/ml.hr
same,Drug uptake,Serum,100 mg/L
same,AUBC,Staphylococcus aureus [17],25 log10CFU/ml.hr
same,Activity,Staphylococcus aureus [18],Active
same,Time,Staphylococcus aureus [19],24 h
same,fT>MIC,Staphylococcus aureus [20],73%
same,MIC,Staphylococcus aureus [21],0.5 µg/mL
